Activity calls are given as the source filed them. The calls are words filed in the database; no cut-off is given here.
Experiments:
[1] = Cytotoxicity against human HepG2.2.15 cells […] by MTT assay; format: cell-based, HepG2 2.2.15
Outline: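 HepG2.2.15 cells were seeded at 2×10^5 cells/mL and dosed with graded compound concentrations after 24 h. Medium with compound was refreshed at 72 h, then cells were kept a further 72 h. MTT was added for 4 h, formazan was dissolved in DMSO and absorbance read at 490 nm. The value is CC50, the concentration giving 50% cytotoxicity.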

[2] = Selectivity index, ratio of CC50 for human HepG2.2.15 cells to EC50 for HBV infected in human HepG2.2.15 cells; format: toxicity, cell-based; conditions: read-out: Ratio CC50/EC50
Outline: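 Selectivity index is calculated as CC50/EC50. CC50 comes from an MTT assay and EC50 from qRT-PCR of intracellular HBV DNA. Both use HepG2.2.15 cells dosed for two 72 h periods with a medium renewal between them.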

[3] = (§1) Inhibition of DHBV DNA polymerase derived from infected duckling liver assessed as decrease in biotin-11-dUTP incorporation using poly (A)/oligo(dT)15 as template/primer after 1 hr by ELISA; parameters: species or system Duck hepatitis B virus
Outline: (§2)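 Enzyme is DHBV polymerase from liver homogenate of infected ducklings. It was pelleted, and the 35% and 40% fractions of a sucrose density gradient were pooled and used at a "1/100" dilution of one liver's yield. Oligo(dT)15 primer is covalently immobilized on the plate. The mix contains 17.5 µg/ml poly(A), 8 µM dTTP, 2 µM biotin-11-dUTP, 5 mM DTT, 17 mM MgCl2, 65 µg/ml BSA, 50 mM Tris-HCl pH 8.3 and 75 mM KCl. Incubation is 1 h at 37 °C. After BSA blocking, streptavidin-alkaline phosphatase is added and PNPP signal is read after NaOH stop. Line 6 is tested at 100 µM and line 7 at 200 µM.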

Hepatitis B virus [4] = test: Antiviral activity against HBV infected in human HepG2.2.15 cells assessed as inhibition of viral DNA levels at 10 uM after […] by qRT-PCR analysis; format: functional, organism-based
Outline: (§3)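 HepG2.2.15 cells were seeded at 2×10^5 cells/mL and exposed to compound 24 h later. Compound-containing medium was renewed at 72 h and cells were kept another 72 h. After a PBS wash, intracellular HBV DNA was extracted from lysates and quantified by qRT-PCR. Line 1 gives the 50% inhibitory concentration; lines 2 and 3 test single concentrations of 10 µM and 20 µM.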

Hepatitis B virus [5] = test: Antiviral activity against HBV infected in human HepG2.2.15 cells assessed as inhibition of viral DNA levels at 20 uM […] by qRT-PCR analysis relative to control; format: functional; outline: as §3
Duck hepatitis B virus [6] = test: Inhibition of DHBV DNA polymerase derived from infected duckling liver assessed as decrease in biotin-11-dUTP incorporation using poly (A)/oligo(dT)15 as template/primer at 100 uM after 1 hr by ELISA relative to control; outline: as §2
Duck hepatitis B virus [7] = test: as §1; outline: as §2
Duck hepatitis B virus [8] = test: Inhibition of DHBV DNA polymerase derived from infected duckling liver assessed as decrease in biotin-11-dUTP incorporation using poly (A)/oligo(dT)15 as template/primer at 200 uM after 1 hr by ELISA; outline: as §2

Row | SMILES | CC50 [1] [µM] | selectivity ratio [2] | IC50 [3] [µM] | other results
1 | COC(=O)c1ccc(CSc2nc(Cc3cc(C)cc(C)c3)c(I)c(=O)[nH]2)cc1 | 64.8 | 5 | 38.8 | –
2 | N#Cc1ccc(CSc2nc(Cn3nnc4ccccc43)c(I)c(=O)[nH]2)cc1 | – | – | 128 | inhibition (Hepatitis B virus [4]): inactive
3 | Cc1cc(C)cc(Cc2nc(SCc3ccc([N+](=O)[O-])cc3)[nH]c(=O)c2I)c1 | 39 | 5.9 | 33 | –
4 | COC(=O)c1ccc(CSc2nc(Cc3cc(C)cc(C)c3)cc(=O)[nH]2)cc1 | – | – | – | inhibition at 20 µM (Hepatitis B virus [5]): 13.3%; inhibition (Duck hepatitis B virus [6]): 3.66%
5 | N#Cc1ccc(CSc2nc(C(=O)NCCCc3ccccc3)c(I)c(=O)[nH]2)cc1 | > 50 | > 30 | > 200 | –
6 | Cc1cc(C)cc(Cc2nc(SCCc3ccc([N+](=O)[O-])cc3)[nH]c(=O)c2I)c1 | 66.6 | 6.8 | 71.9 | –
7 | O=c1[nH]c(SCc2ccc([N+](=O)[O-])cc2)nc(Cn2nnc3ccccc32)c1I | – | – | 104 | inhibition (Hepatitis B virus [4]): inactive
8 | O=c1[nH]c(SCc2ccc([N+](=O)[O-])cc2)nc(Cc2cc(F)cc(F)c2)c1I | > 100 | > 16 | 29.5 | –
9 | N#Cc1ccc(CSc2nc(CN3CCc4ccccc4C3)c(I)c(=O)[nH]2)cc1 | – | – | 60.5 | –
10 | Cc1cc(C)cc(Cc2nc(SCCOc3ccc([N+](=O)[O-])cc3)[nH]c(=O)c2I)c1 | 96.6 | 14 | 56 | –
11 | O=c1cc(Cc2cc(F)cc(F)c2)nc(SCc2ccc([N+](=O)[O-])cc2)[nH]1 | – | – | – | inhibition at 20 µM (Hepatitis B virus [5]): 32.9%; inhibition (Duck hepatitis B virus [6]): 16.1%
12 | N#Cc1ccc(CSc2nc(C(=O)N3CCCc4ccccc43)c(I)c(=O)[nH]2)cc1 | > 100 | > 62 | > 200 | –
13 | Nc1ccn([C@H]2CS[C@@H](CO)O2)c(=O)n1 | > 100 | > 164 | – | –
14 | CC(=O)c1ccc(CSc2nc(Cc3cc(C)cc(C)c3)c(I)c(=O)[nH]2)cc1 | 78.3 | 6.4 | 42.9 | –
15 | O=C(O)P(=O)(O)O [FOSCARNET] | – | – | 6.54 | inhibition (Duck hepatitis B virus [7]): Dose-dependent effect
16 | N#Cc1ccc(CSc2nc(CN3CCCCC3)c(I)c(=O)[nH]2)cc1 | – | – | – | inhibition (Duck hepatitis B virus [8]): inactive; inhibition (Hepatitis B virus [4]): inactive
17 | O=c1[nH]c(SCc2ccc([N+](=O)[O-])cc2)nc(Cc2ccccc2)c1I | 52.7 | 7 | 42.8 | –
18 | Cc1cc(C)cc(Cc2nc(SCc3ccc(C#N)cc3)[nH]c(=O)c2I)c1 | 43.2 | 6.1 | 35.6 | –
19 | CN1CCN(C(=O)c2nc(SCc3ccc(C#N)cc3)[nH]c(=O)c2I)CC1 | > 100 | > 38 | – | inhibition (Duck hepatitis B virus [8]): inactive
